Source: ChEMBL document CHEMBL1125365, “Acyl-CoA:cholesterol O-acyl transferase (ACAT) inhibitors. 1. 2-(Alkylthio)-4,5-diphenyl-1H-imidazoles as potent inhibitors of ACAT” (J Med Chem, 1992)

Experiments:
[1] = molecular target: T1, Sterol O-acyltransferase 1 (Rattus norvegicus) (UniProt O70536); assay: Tested in vitro for acyl coenzyme A:cholesterol acyltransferase (ACAT) activity in rat liver microsome at a concentration of 1 micro g/mL; assay type: microsomes
T1 sequence (whole entry): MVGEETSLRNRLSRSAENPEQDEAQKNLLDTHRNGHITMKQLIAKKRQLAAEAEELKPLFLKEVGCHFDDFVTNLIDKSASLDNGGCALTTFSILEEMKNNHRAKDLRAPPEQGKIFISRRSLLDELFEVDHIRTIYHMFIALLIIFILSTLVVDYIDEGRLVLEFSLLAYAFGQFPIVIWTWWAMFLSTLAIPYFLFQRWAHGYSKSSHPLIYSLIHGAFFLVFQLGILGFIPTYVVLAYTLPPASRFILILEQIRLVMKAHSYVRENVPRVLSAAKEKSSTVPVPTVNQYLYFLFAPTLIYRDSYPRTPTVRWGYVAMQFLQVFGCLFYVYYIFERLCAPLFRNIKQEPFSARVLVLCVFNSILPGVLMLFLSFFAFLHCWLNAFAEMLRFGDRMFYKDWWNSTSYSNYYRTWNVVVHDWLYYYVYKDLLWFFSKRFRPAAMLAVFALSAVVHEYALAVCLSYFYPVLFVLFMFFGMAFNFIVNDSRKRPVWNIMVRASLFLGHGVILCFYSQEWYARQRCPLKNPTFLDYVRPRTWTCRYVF
Method in brief: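 Enzyme source was hepatic microsomes from cholesterol-fed rats, 60 μg microsomal protein per reaction, with 90 μM radiolabeled oleoyl-CoA. Cholesterol ester formed was separated by TLC and quantified by scintillation counting. Compounds were tested at a single fixed concentration of 1 or 10 μg/mL, and results were given as percent inhibition of enzyme activity.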

[2] = molecular target: T2, Sterol O-acyltransferase 1 (Rattus norvegicus, UniProt O70536); assay: Inhibition of acyl coenzyme A:cholesterol acyltransferase (ACAT) activity in rat liver microsome; assay type: microsomes
T2 sequence (O70536 whole entry): T1 sequence (whole entry)
Method in brief: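 The assay used rat hepatic microsomes from cholesterol-fed animals (60 μg protein) and 90 μM radiolabeled oleoyl-CoA. Cholesterol ester product was resolved by TLC and counted by scintillation. IC50 was the concentration inhibiting 50% of enzyme activity.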

Rattus norvegicus = assay: Tested in vivo for anti-hypercholesterolaemic activity in male Sprague-Dawley rat.; assay type: functional
Method in brief: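 Compound was given at 0.03% w/w in the diet (about 30 mg/kg/day). Basal-diet rats (n = 4) gave a baseline that was subtracted. Plasma cholesterol was measured enzymatically, and the result was expressed as percent change versus undosed controls.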

[3] = molecular target: T1, Sterol O-acyltransferase 1 (Rattus norvegicus); assay: Tested in vitro for Acyl coenzyme A:cholesterol acyltransferase (ACAT) activity in rat liver microsome at a concentration of 1 micro g/mL

inhibition [1] [%] | IC50 [2] [nM] | inhibition [3] [%] | SMILES | Change (Rattus norvegicus) [%]
94 | 64 |  | Cc1cccc(-c2nc(SC[C@H]3C[C@@](C)(O)CC(=O)O3)[nH]c2-c2cccc(C)c2)c1.Cc1cccc(-c2nc(SC[C@H]3C[C@](C)(O)CC(=O)O3)[nH]c2-c2cccc(C)c2)c1 | -64
92 | 210 |  | c1ccc(-c2nc(SCC3CCCCO3)[nH]c2-c2ccccc2)cc1 (stereo unspecified) | -38
96 | 47 |  | c1ccc(-c2nc(SCCCC3OCCCO3)[nH]c2-c2ccccc2)cc1 | -57
95 | 69 |  | CCOC(CCSc1nc(-c2ccccc2)c(-c2ccccc2)[nH]1)OCC | 4
94 | 100 |  | CC1(C)CC(=O)OC(CSc2nc(-c3ccccc3)c(-c3ccccc3)[nH]2)C1 (stereo unspecified) | -17
 |  | 85 | CO[C@]1(C)C[C@H](O)C[C@@H](CSc2nc(-c3ccccc3)c(-c3ccccc3)[nH]2)O1 | 
